Test results as given in ChEMBL document CHEMBL1817567, “Design of benzimidazole- and benzoxazole-2-thione derivatives as inhibitors of bacterial hyaluronan lyase” (Eur J Med Chem, 2011).
Converted amounts (≈) assume the structure as drawn. The source made the active and inactive calls. The rule behind the calls is not given here.

Key:
[1] = Inhibition of Streptococcus agalactiae 4755 hyaluronidase at pH 7.4 after 3 hrs by turbidimetric analysis
How it was run: (§1)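 Same turbidimetric hyaluronan-lyase assay at pH 7.4 (citrate–phosphate/NaCl): SagHyal4755 2.9 ng, hyaluronan (2 mg/ml stock), BSA, 3.8% DMSO final, 3 h at 37 °C. CTAB (2.5%, in 0.5 M NaOH) precipitation, 20 min at 25 °C, A600. Activity scaled between no-inhibitor and no-enzyme samples.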

[2] = biological target: T1, Hyaluronidase (Bos taurus) (UniProt Q8SQG8+Q5E985); assay: Inhibition of bovine testes hyaluronidase at 200 uM after 30 mins at pH 5 by turbidimetric analysis; assay type: protein assay
[3] = biological target: T1, Hyaluronidase (Bos taurus); assay: Inhibition of bovine testes hyaluronidase at 380 uM after 30 mins at pH 5 by turbidimetric analysis; assay type: protein assay
[4] = biological target: T1, Hyaluronidase (Bos taurus); assay: Inhibition of bovine testes hyaluronidase at 49 uM after 30 mins at pH 5 by turbidimetric analysis; assay type: protein assay
[5] = biological target: T1, Hyaluronidase (Bos taurus); assay: Inhibition of bovine testes hyaluronidase at 4200 uM after 30 mins at pH 5 by turbidimetric analysis; assay type: protein assay
[6] = biological target: T1, Hyaluronidase (Bos taurus); assay: Inhibition of bovine testes hyaluronidase at 460 uM after 30 mins at pH 5 by turbidimetric analysis; assay type: protein assay
[7] = biological target: T1, Hyaluronidase (Bos taurus); assay: Inhibition of bovine testes hyaluronidase at 180 uM after 30 mins at pH 5 by turbidimetric analysis; assay type: protein assay
[8] = biological target: T1, Hyaluronidase (Bos taurus); assay: Inhibition of bovine testes hyaluronidase at 190 uM after 30 mins at pH 5 by turbidimetric analysis; assay type: protein assay
[9] = biological target: T1, Hyaluronidase (Bos taurus); assay: Inhibition of bovine testes hyaluronidase at 170 uM after 30 mins at pH 5 by turbidimetric analysis; assay type: protein assay
[10] = biological target: T1, Hyaluronidase (Bos taurus); assay: Inhibition of bovine testes hyaluronidase at 100 uM after 30 mins at pH 5 by turbidimetric analysis; assay type: protein assay
[11] = biological target: T1, Hyaluronidase (Bos taurus); assay: Inhibition of bovine testes hyaluronidase at 400 uM after 30 mins at pH 5 by turbidimetric analysis; assay type: protein assay
[12] = biological target: T1, Hyaluronidase (Bos taurus); assay: Inhibition of bovine testes hyaluronidase at 3800 uM after 30 mins at pH 5 by turbidimetric analysis; assay type: protein assay
[13] = biological target: T1, Hyaluronidase (Bos taurus); assay: Inhibition of bovine testes hyaluronidase at 130 uM after 30 mins at pH 5 by turbidimetric analysis; assay type: protein assay
[14] = biological target: T1, Hyaluronidase (Bos taurus); assay: Inhibition of bovine testes hyaluronidase at 63 uM after 30 mins at pH 5 by turbidimetric analysis; assay type: protein assay
[15] = biological target: T1, Hyaluronidase (Bos taurus); assay: Inhibition of bovine testes hyaluronidase at 80 uM after 30 mins at pH 5 by turbidimetric analysis; assay type: protein assay
[16] = biological target: T1, Hyaluronidase (Bos taurus); assay: Inhibition of bovine testes hyaluronidase at 2000 uM after 30 mins at pH 5 by turbidimetric analysis; assay type: protein assay
[17] = biological target: T1, Hyaluronidase (Bos taurus); assay: Inhibition of bovine testes hyaluronidase at 150 uM after 30 mins at pH 5 by turbidimetric analysis; assay type: protein assay
[18] = Aqueous solubility of the compound in water; assay type: physicochemical
How it was run: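 Turbidity at 600 nm of test compound in DMSO added to citrate–phosphate buffer (pH 5 and pH 7.4), water and BSA (0.2 mg/ml stock), at various concentrations, read against a water reference. Enzyme testing used only concentrations showing no turbidity.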

Streptococcus agalactiae [19] = assay: Inhibition of Streptococcus agalactiae 4755 hyaluronidase at 170 uM after 30 mins at pH 5.0 by turbidimetric analysis
How it was run: (§2)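 SagHyal4755 (2.9 ng) with BSA and hyaluronan (2 mg/ml stock) in citrate–phosphate/NaCl buffer pH 5.0, 3.8% DMSO final, 30 min at 37 °C. Stopped by alkaline 2.5% CTAB, then 20 min at 25 °C. Residual-substrate turbidity read at 600 nm; no-inhibitor sample = 100%, no-enzyme sample = 0% activity. Enzyme-free compound controls were run.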

Streptococcus agalactiae [20] = assay: Inhibition of Streptococcus agalactiae 4755 hyaluronidase at 200 uM after 3 hrs at pH 7.4 by turbidimetric analysis; how it was run: as §1
Streptococcus agalactiae [21] = assay: Inhibition of Streptococcus agalactiae 4755 hyaluronidase at 200 uM after 30 mins at pH 5.0 by turbidimetric analysis; how it was run: as §2
Streptococcus agalactiae [22] = assay: Inhibition of Streptococcus agalactiae 4755 hyaluronidase at 190 uM after 30 mins at pH 5.0 by turbidimetric analysis; how it was run: as §2
Streptococcus agalactiae [23] = assay: Inhibition of Streptococcus agalactiae 4755 hyaluronidase at 3800 uM after 30 mins at pH 5.0 by turbidimetric analysis; how it was run: as §2
Streptococcus agalactiae [24] = assay: Inhibition of Streptococcus agalactiae 4755 hyaluronidase at 180 uM after 30 mins at pH 5.0 by turbidimetric analysis; how it was run: as §2
Streptococcus agalactiae [25] = assay: Inhibition of Streptococcus agalactiae 4755 hyaluronidase at 460 uM after 30 mins at pH 5.0 by turbidimetric analysis; how it was run: as §2
Streptococcus agalactiae [26] = assay: Inhibition of Streptococcus agalactiae 4755 hyaluronidase at 49 uM after 30 mins at pH 5.0 by turbidimetric analysis; how it was run: as §2
Streptococcus agalactiae [27] = assay: Inhibition of Streptococcus agalactiae 4755 hyaluronidase at 100 uM after 30 mins at pH 5.0 by turbidimetric analysis; how it was run: as §2
Streptococcus agalactiae [28] = assay: Inhibition of Streptococcus agalactiae 4755 hyaluronidase at 380 uM after 30 mins at pH 5.0 by turbidimetric analysis; how it was run: as §2
Streptococcus agalactiae [29] = assay: Inhibition of Streptococcus agalactiae 4755 hyaluronidase at 400 uM after 30 mins at pH 5.0 by turbidimetric analysis; how it was run: as §2

Row | IC50 [1] [µM] | inhibition [2] | inhibition [3] | inhibition [4] | inhibition [5] | inhibition [6] | inhibition [7] | inhibition [8] | inhibition [9] | inhibition [10] | inhibition [11] | inhibition [12] | inhibition [13] | inhibition [14] | inhibition [15] | inhibition [16] | inhibition [17] | solubility [18] [µM] | SMILES | further results
1 | 16 | inactive | inactive | inactive | inactive | inactive | inactive | inactive | inactive | inactive | inactive | inactive | inactive | inactive | inactive | inactive | inactive | 170 (≈ 42.2 µg/mL) | CCCCCC(=O)n1c(=S)[nH]c2ccccc21 | inhibition (Streptococcus agalactiae [19]): 14%
2 | – | inactive | inactive | inactive | inactive | inactive | inactive | inactive | inactive | inactive | inactive | inactive | inactive | inactive | inactive | inactive | inactive | 200 (≈ 43.6 µg/mL) | CC(=O)n1c(=O)n(C(C)=O)c2ccccc21 | inhibition (Streptococcus agalactiae [20]): 10%; inhibition (Streptococcus agalactiae [21]): inactive
3 | 20 | inactive | inactive | inactive | inactive | inactive | inactive | inactive | inactive | inactive | inactive | inactive | inactive | inactive | inactive | inactive | inactive | 190 (≈ 41.9 µg/mL) | CCCC(=O)n1c(=S)[nH]c2ccccc21 | inhibition (Streptococcus agalactiae [22]): 7%
4 | 12 | inactive | inactive | inactive | inactive | inactive | inactive | inactive | inactive | inactive | inactive | inactive | inactive | inactive | inactive | inactive | inactive | 49 (≈ 14.2 µg/mL) | CCCCCC(=O)n1c(=S)n(C(C)=O)c2ccccc21 | inhibition (Streptococcus agalactiae [26]): 50%
5 | 70 | inactive | inactive | inactive | inactive | inactive | inactive | inactive | inactive | inactive | inactive | inactive | inactive | inactive | inactive | inactive | inactive | 400 (≈ 116 µg/mL) | O=C(c1cccc(Cl)c1)n1c(=S)[nH]c2ccccc21 | inhibition (Streptococcus agalactiae [29]): 16%

Further lines, the molecule ahead of its results:

Row | SMILES | IC50 [1] [µM] | inhibition [2] | inhibition [3] | inhibition [4] | inhibition [5] | inhibition [6] | inhibition [7] | inhibition [8] | inhibition [9] | inhibition [10] | inhibition [11] | inhibition [12] | inhibition [13] | inhibition [14] | inhibition [15] | inhibition [16] | inhibition [17] | solubility [18] [µM] | further results
6 | Sc1nc2ccccc2o1 | 2540 | inactive | inactive | inactive | inactive | inactive | inactive | inactive | inactive | inactive | inactive | inactive | inactive | inactive | inactive | inactive | inactive | 3800 (≈ 575 µg/mL) | inhibition (Streptococcus agalactiae [23]): 42%
7 | CCC(=O)n1c(=S)[nH]c2ccccc21 | 26 | inactive | inactive | inactive | inactive | inactive | inactive | inactive | inactive | inactive | inactive | inactive | inactive | inactive | inactive | inactive | inactive | 180 (≈ 37.1 µg/mL) | inhibition (Streptococcus agalactiae [24]): 4%
8 | CC(=O)n1c(=S)[nH]c2ccccc21 | 17 | inactive | inactive | inactive | inactive | inactive | inactive | inactive | inactive | inactive | inactive | inactive | inactive | inactive | inactive | inactive | inactive | 460 (≈ 88.4 µg/mL) | inhibition (Streptococcus agalactiae [25]): 20%
9 | O=C(CCCc1ccccc1)n1c(=S)oc2ccccc21 | 19 | inactive | inactive | inactive | inactive | inactive | inactive | inactive | inactive | inactive | inactive | inactive | inactive | inactive | inactive | inactive | inactive | 100 (≈ 29.7 µg/mL) | inhibition (Streptococcus agalactiae [27]): 47%
10 | CCn1c(=S)n(C(C)=O)c2ccccc21 | 19 | inactive | inactive | inactive | inactive | inactive | inactive | inactive | inactive | inactive | inactive | inactive | inactive | inactive | inactive | inactive | inactive | 380 (≈ 83.7 µg/mL) | inhibition (Streptococcus agalactiae [28]): 10%
11 | COC(=O)c1ccc2oc(=S)n(C(=O)CCc3ccccc3)c2c1 | 21 | inactive | inactive | inactive | inactive | inactive | inactive | inactive | inactive | inactive | inactive | inactive | inactive | inactive | inactive | inactive | inactive | 200 (≈ 68.3 µg/mL) | inhibition (Streptococcus agalactiae [21]): 56%
